In ChEMBL document CHEMBL4706607, “Anti-tubercular profile of new selenium-menadione conjugates against Mycobacterium tuberculosis H37Rv (ATCC 27294) strain and multidrug-resistant clinical isolates” (Eur J Med Chem, 2021):
Values after ≈ are worked out from the molar mass of the structure shown.

How the values were obtained:
[1] = Selectivity index, ratio of CC50 for African green monkey Vero cells to MIC for Mycobacterium tuberculosis CDCT-16; assay type: toxicity; conditions: read-out: Selectivity Index
[2] = Selectivity index, ratio of CC50 for African green monkey Vero cells to MIC for Mycobacterium tuberculosis H37Rv ATCC 27294; assay type: toxicity; conditions: read-out: Selectivity Index
[3] = tested on: Mycobacterium tuberculosis; assay: Antimycobacterial activity against Mycobacterium tuberculosis H37Rv ATCC 27294 assessed as reduction in bacterial growth by resazurin reduction microplate assay; assay type: functional
Procedure, shortened: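 REMA in Middlebrook 7H9 broth with 10% ADC. Compounds dissolved at 1 mg/mL in DMSO and diluted to 50 μg/mL in broth containing 5% DMSO. Ten-point two-fold dilutions gave 25.0 to 0.05 μg/mL. Growth and sterility controls on each plate. MIC was the lowest concentration preventing the blue-to-pink change.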

[4] = Selectivity index, ratio of CC50 for African green monkey Vero cells to MIC for Mycobacterium tuberculosis CDCT-27; assay type: toxicity; conditions: read-out: Selectivity Index
[5] = Cytotoxicity against African green monkey Vero cells assessed as reduction in cell viability incubated for 24 hrs by MTT assay; assay type: cell-based; conditions: chlorocebus sabaeus
Procedure, shortened: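 Vero cells kept in DMEM with 4.5 mg/mL glucose and 10% inactivated FBS at 37 °C, 5% CO2. Seeded at 30,000 cells/well and grown 24 h, then exposed to 5, 10, 25 and 50 μM for 24 h. Control was medium with 1% DMSO. MTT 0.5 mg/mL in HBSS for 3 h; formazan dissolved in DMSO and read at 570–690 nm. CC50 taken from survival relative to untreated cells.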

Compound	selectivity ratio [1]	selectivity ratio [2]	MIC [3] [µM]	selectivity ratio [4]	CC50 at 24 h [5] [µM]
CC1=C(C[Se]C(=O)c2ccc(F)cc2)C(=O)c2ccccc2C1=O	> 62.5	> 6.2	8 (≈ 3.1 µg/mL)	> 16.1	> 50
CC1=C(C[Se]C(=O)c2ccc(C)cc2)C(=O)c2ccccc2C1=O	–	–	> 10	–	–
CCCC(C)C(=O)[Se]CC1=C(C)C(=O)c2ccccc2C1=O (centres undefined)	–	–	> 10	–	–
CCCCC(=O)[Se]CC1=C(C)C(=O)c2ccccc2C1=O	–	–	> 10	–	–
CC1=C(C[Se]C(=O)c2ccccc2)C(=O)c2ccccc2C1=O	> 62.5	> 23.8	2.1 (≈ 0.775 µg/mL)	> 62.5	> 50
CCc1ccc(C(=O)[Se]CC2=C(C)C(=O)c3ccccc3C2=O)cc1	–	–	> 10	–	–
COc1ccc(C(=O)[Se]CC2=C(C)C(=O)c3ccccc3C2=O)cc1	–	–	> 10	–	–
CC1=C(C[Se]C(=O)c2ccc(Cl)cc2)C(=O)c2ccccc2C1=O	–	–	> 10	–	–
NNC(=O)c1ccncc1 [ISONIAZID]	–	> 22.7	2.2 (≈ 0.302 µg/mL)	–	> 50
CC1=C(C[Se]C(=O)c2ccccc2C)C(=O)c2ccccc2C1=O	2.5	0.9	8.1 (≈ 3.1 µg/mL)	2.5	7.7
